Bioassay records as filed in PubChem.
In the library only some 2.8% were active in any assay of this set; here they are far more common.
PAFAH1B3 FP inh = inhibitors of human PAFAH1B3. inhibition, % at 3.39 µM. 340,000 tested, 0.28% active. recombinant PAFAH1B3, FP-rhodamine probe, fluorescence polarization. AID 492972. Q15102;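 active = inhibition above the screen-wide average of all tested compounds plus 3 SD, cut at about 25% in these data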;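 also: 0% = enzyme with DMSO only and 100% = wells lacking PAFAH1B3 protein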
Target sequence (Q15102 whole entry, looked up): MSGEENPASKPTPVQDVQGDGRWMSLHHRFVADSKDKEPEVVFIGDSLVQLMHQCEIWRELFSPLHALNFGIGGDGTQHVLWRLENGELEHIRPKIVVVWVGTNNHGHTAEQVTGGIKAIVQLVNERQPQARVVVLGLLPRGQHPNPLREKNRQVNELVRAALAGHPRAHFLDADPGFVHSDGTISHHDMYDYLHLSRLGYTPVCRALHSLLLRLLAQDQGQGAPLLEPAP
PAFAH2 inh = PAFAH2 (human) inhibition; recombinant PAFAH2, FP-rhodamine activity probe, fluorescence polarization; inhibition, % at 3.39 µM; 340,000 tested, 0.99% active; AID 492956;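 active = inhibition above the mean over all tested compounds plus 3 SD, cut at about 30% in these data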;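 also: inhibitors block probe labeling of enzyme so polarization drops; 0% = enzyme with DMSO and 100% = wells lacking PAFAH2 protein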
ABHD4 inh = inhibitors of mouse ABHD4 | inhibition, % at 8.92 µM | 370,000 tested, 0.54% active | purified mABHD4, FP-Rh probe fluorescence polarization | Q8VD66;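 active = inhibition exceeding the mean over every tested compound plus 3 SD, cut at about 30% in these data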;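 also: 0% = plate median of compound wells and 100% = S159A mutant with DMSO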
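Assay system: mABHD4 protein; medium: HEPES pH 7.0, NaCl, Pluronic buffer; dosing: 8.92 µM, single dose; schedule: 45 min + 60 min at 25 °C; signal: FP readout, ex 525 nm / em 598 nm; read-out: normalized percent inhibition of probe labeling; repeats: single replicate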
HTRA1 inhibitor = inhibitors of human serine peptidase HTRA1. 340,000 tested, 0.5% active. recombinant HTRA1, FP-rhodamine activity-based probe, fluorescence polarization. inhibition, % at 5.96 µM. Q92743; in the data active = inhibition above about 36%;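 also: 0% = enzyme with DMSO and 100% = wells lacking enzyme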
pPAFAH FP inh = pPAFAH (human) enzyme inhibition; recombinant pPAFAH, FP-rhodamine probe fluorescence polarization; inhibition, % at 3.39 µM; 330,000 tested, 1.5% active; AID 463082;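 active = inhibition above the mean inhibition across the screen plus 3 SD, cut at about 25% in these data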;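 also: inhibitors block binding of the rhodamine activity-based probe so polarization drops; 0% = enzyme with DMSO and 100% = wells lacking pPAFAH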
PAFAH1B2 inh = PAFAH1B2 (human) inhibition. recombinant PAFAH1B2, FP-rhodamine activity probe, fluorescence polarization. P68402. 340,000 tested, 1.2% active. inhibition, % at 3.39 µM;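 active = inhibition above the mean of all tested compounds plus 3 SD, cut at about 24% in these data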;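 also: 0% = enzyme with DMSO and 100% = wells lacking PAFAH1B2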
Target sequence (P68402 whole entry, looked up): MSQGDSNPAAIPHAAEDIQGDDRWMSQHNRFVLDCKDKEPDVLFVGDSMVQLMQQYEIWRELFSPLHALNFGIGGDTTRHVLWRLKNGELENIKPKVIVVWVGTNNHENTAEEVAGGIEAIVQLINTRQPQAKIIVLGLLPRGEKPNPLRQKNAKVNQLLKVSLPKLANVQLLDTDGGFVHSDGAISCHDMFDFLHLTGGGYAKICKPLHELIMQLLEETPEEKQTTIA
Starred values were filed as active, the others as inactive; nt = no result shown.

SMILES	PAFAH1B3 FP inh	PAFAH2 inh	ABHD4 inh	HTRA1 inhibitor	pPAFAH FP inh	PAFAH1B2 inh
COc1ccc(NS(=O)(=O)c2ccc(NS(=O)(=O)c3ccc(C)cc3)cc2)nn1	11	6	7	3	10	24*
CCCCn1c(C23CC4CC(CC(C4)C2)C3)n[nH]c1=S	-1	4	-13	-8	2	29*
Cc1cc(Oc2ncccc2[N+](=O)[O-])c2cc(Cl)ccc2n1	2	-1	-7	-5	26*	-1
CN(C(=O)COC(=O)c1ccc(Cl)c(S(=O)(=O)NCc2ccccc2)c1)C1CCS(=O)(=O)C1 (stereo not drawn)	1	5	-2	3	nt	34*
O=C(Nc1ccccc1)N(CCc1nc2ccccc2[nH]1)C1CCCC1	3	-5	3	1	-5	2
CCC(CC)COC(=O)C1=C(C)NC(=O)NC1c1ccc(N(C)C)cc1 (stereo not drawn)	4	4	-11	6	15	28*
Nn1c(SCC(=O)Nc2ccccc2-c2ccccc2)nnc1-c1cc(-c2ccccc2)n[nH]1	nt	nt	-2	nt	nt	nt
CCN(CC)c1ccc(NC(=O)CN(C)Cc2cccs2)cc1	6	7	21	15	26*	4
CCOC(=O)c1c(N)sc(N)c1C(=O)OCC	-10	2	-1	6	6	1
C#CCN(C1CC1)S(=O)(=O)c1ccccc1Br	nt	nt	0	nt	nt	nt
CCC(C(=O)Nc1ccccc1N1CCCC1)c1cccc(C)c1 (stereo not drawn)	nt	nt	3	nt	nt	nt
CC(C)NC(=O)NC(=O)COC(=O)c1ccc(S(=O)(=O)Nc2ccccc2)cc1	6	10	-14	2	25*	1
Cc1ccc(SCC(=O)N=C2NC(=O)CS2)cc1	-1	-1	8	3	6	26*
O=C(Nc1c(-c2ccc(F)cc2)nc2ncccn12)c1ccccc1	nt	nt	-3	nt	nt	nt
CN(Cc1ccccc1)C(=O)OCc1cn(Cc2ccc(C(F)(F)F)cc2)nn1	nt	nt	-4	nt	nt	nt
O=C(COC(=O)C1CCC1)NCc1ccccc1	-6	6	1	4	8	3
CCCCn1c(N)c(N(CCOC)C(=O)CSc2n[nH]c(-c3ccc(C)cc3)n2)c(=O)[nH]c1=O	4	7	3	-7	5	0
NC1=NC(=O)/C(=C/c2cn(CCC(=O)O)nc2-c2ccc(F)cc2)S1	8	4	-2	-2	0	48*
COc1ccc(NS(=O)(=O)c2ccc(N3CCOCC3)c(NC(=O)c3cccc(F)c3)c2)cc1	5	7	0	-11	33*	-5
COc1cccc(N2CC(C(=O)Nc3ccc(C(=O)OC(C)C)cc3)CC2=O)c1 (stereo not drawn)	9	3	-11	-15	25*	-3
O=C(CSc1nnc(SCc2cccc3ccccc23)s1)Nc1ccc(S(=O)(=O)Nc2nccs2)cc1	nt	nt	-90	nt	nt	nt
O=S(=O)(NC1CCCC1)c1ccc(S(=O)(=O)N2CCc3ccccc32)cc1	0	8	-15	-38	27*	27*
CCOc1cc(N(CC)CC)ccc1/C=C(/C#N)c1nc2ccccc2[nH]1	15	14	15	10	27*	13
Fc1ccc(-c2cc(C(F)(F)C(F)F)[nH]n2)cc1	nt	nt	-8	nt	25*	nt
Cc1ccc(C(=O)/C=C/c2ccc(-c3ccc(C)cc3)o2)cc1	-6	-1	2	-11	26*	-3
CCOc1ncccc1C(=O)OC(C)C(=O)NC1CCCCC1 (stereo not drawn)	3	2	0	3	nt	0
COc1ccc(S(=O)(=O)N(C)C[C@H]2Oc3ccc(NS(=O)(=O)c4ccccc4)cc3CC(=O)N([C@H](C)CO)C[C@@H]2C)cc1	11	5	-5	1	15	11
NC(=O)/C(=C/c1ccco1)C(N)=S	16	7	12	-1	26*	10
Cc1ccc(Cn2cc(CN3[C@H](c4ccccc4)COc4cc(Br)ccc4S3(=O)=O)nn2)cc1	nt	nt	-45	nt	nt	nt
C[C@@H]1CN([C@@H](C)CO)C(=O)c2cccc(NC(=O)Nc3cccc4ccccc34)c2O[C@H]1CN(C)S(=O)(=O)c1ccc(Cl)cc1	nt	nt	-16	nt	nt	nt
